# Experimental data from ChEMBL document CHEMBL4251559, “Design, synthesis, and evaluation of NDGA analogues as potential anti-ischemic stroke agents” (Eur J Med Chem, 2018).
# Activity calls are given as the source filed them. The rule behind the calls is not given here.
# How the values were obtained:
# Rattus norvegicus [1] = experiment: Antiischemic stroke activity in Sprague-Dawley rat middle cerebral artery occlusion-induced ischemia-reperfusion injury model assessed as decrease in infarct size at 0.2 mg/kg, icv as nanoparticle measured after 72 hrs by TTC staining-based assay; assay type: functional, organism-based
# Outline: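 Male Sprague-Dawley rats (250-280 g), n = 7 per group. Nanoparticle-loaded drug (0.2 mg/kg) or isovolumetric saline or vehicle (polymer:DMSO:distilled water 50 mg:1 mL:3 mL) given by intracerebroventricular injection 2 h before MCAO. Filament occlusion for 2 h, then 72 h reperfusion. Brain slices stained with TTC at 37 °C for 30 min, photographed, and infarct area quantified by image analysis.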
# Rattus norvegicus [2] = experiment: Antiischemic stroke activity in Sprague-Dawley rat middle cerebral artery occlusion-induced ischemia-reperfusion injury model assessed as decrease in neurological score at 0.2 mg/kg, icv as nanoparticle measured after 72 hrs by Longa's method; assay type: functional, organism-based
# Outline: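 Male Sprague-Dawley rats (250-280 g), n = 7 per group. Intracerebroventricular injection of nanoparticle formulation 0.2 mg/kg 2 h before MCAO. Vehicle was polymer:DMSO:distilled water (50 mg:1 mL:3 mL). Intraluminal thread (about 1.8 cm) via ECA, 2 h occlusion, then 72 h reperfusion. Neurological deficit scored at 72 h on Longa's 0–4 scale. Mean ± SD, n ≥ 6.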
# [3] = Antioxidant activity assessed as DPPH radical scavenging activity at 20 mg/ml after 30 mins; assay type: functional
# Outline: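 Samples were 20 mg/mL solutions in ethanol, mixed with 0.15 mM ethanolic DPPH (80 µL sample plus 120 µL DPPH). Mixtures were incubated 30 min at 25 °C and absorbance read at 517 nm. Ethanol plus DPPH served as the control. % scavenging = [1-(Ai-Aj)/Ac]×100. Run in triplicate.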
# PC-12 [4] = experiment: Cytoprotective activity against H2O2-induced damage in rat PC12 cells assessed as increase in cell viability at 5 uM preincubated for 1 hr followed by H2O2 challenge measured after 24 hrs by MTT assay; assay type: functional, cell-based
# Outline: (§1)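 PC12 cells at 5×10^3/well, attached overnight. Pretreated with 5 µM compound for 1 h or 24 h, then 400 µM H2O2 for 24 h. MTT (5 mg/mL) for 4 h at 37 °C, formazan dissolved in DMSO, OD read at 490 nm. Viability given as % of untreated control.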
# PC-12 [5] = experiment: Cytoprotective activity against H2O2-induced damage in rat PC12 cells assessed as increase in cell viability at 5 uM preincubated for 24 hrs followed by H2O2 challenge measured after 24 hrs by MTT assay; assay type: functional, cell-based; outline: as §1
# PC-12 [6] = experiment: Cytotoxicity against rat PC12 cells assessed as decrease in cell viability at 5 uM after 24 hrs by MTT assay; assay type: cell-based; conditions: pc-12, 24 h
# Outline: (§2)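 PC12 cells at 5×10^3/well, attached overnight. Exposed to 5 µM compound for 24 h or 72 h without H2O2. MTT 4 h at 37 °C, formazan dissolved in DMSO, OD 490 nm. Viability as % of untreated control.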
# PC-12 [7] = experiment: Cytotoxicity against rat PC12 cells assessed as decrease in cell viability at 5 uM after 72 hrs by MTT assay; assay type: cell-based; conditions: pc-12, 72 h; outline: as §2
# PC-12 [8] = experiment: Cytoprotective activity against H2O2-induced damage in rat PC12 cells assessed as increase in cell viability preincubated for 1 to 24 hrs followed by H2O2 challenge measured after 24 hrs by MTT assay; assay type: functional, cell-based
# Outline: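 PC12 cells at 5×10^3/well, attached overnight. Pretreated 1 h or 24 h at 2.5, 5 or 7.5 µM, then 400 µM H2O2 for 24 h. MTT 4 h at 37 °C, DMSO solubilisation, OD 490 nm. Viability as % of control. Mean ± SD, n = 3, one-way ANOVA with Tukey test.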
# PC-12 [9] = experiment: Cytoprotective activity against H2O2-induced damage in rat PC12 cells assessed as decrease in MDA levels preincubated for 1 to 24 hrs followed by H2O2 challenge measured after 16 hrs; assay type: functional, cell-based
# Outline: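 PC12 cells in DMEM with 10% FBS at 37 °C, 5% CO2. Pre-incubated 1 h or 24 h with compound (2.5, 5, 7.5 µM; reference compounds 5 µM), then exposed to 700 µM H2O2 for 16 h. Supernatant taken after centrifugation at 1600 × g for 10 min at 4 °C, and MDA measured with a kit. Mean ± SD, n = 3, one-way ANOVA with Tukey test.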
# PC-12 [10] = experiment: Cytoprotective activity against H2O2-induced damage in rat PC12 cells assessed as decrease in ROS accumulation at 5 uM preincubated for 1 to 24 hrs followed by H2O2 challenge measured after 3 hrs by DCFH-DA dye-based flow cytometric method; assay type: functional, cell-based
# Outline: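 PC12 cells seeded at 3 × 10^5/mL and attached overnight. Pre-incubated 1 h or 24 h with 5 µM compound, then H2O2 for 3 h. Loaded with DCFH-DA at 37 °C for 30 min, detached enzymatically, washed in PBS, filtered and analysed by flow cytometry. Mean ± SD, n = 3.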
# [11] = molecular target: T1, Nuclear factor erythroid 2-related factor 2 (Rattus norvegicus) (UniProt O54968); experiment: Induction of Nrf2 translocation in nucleus of rat PC12 cells at 5 uM after 6 hrs by DAPI staining-based fluorescence microscopic method; assay type: cell-based
# T1 sequence (whole entry): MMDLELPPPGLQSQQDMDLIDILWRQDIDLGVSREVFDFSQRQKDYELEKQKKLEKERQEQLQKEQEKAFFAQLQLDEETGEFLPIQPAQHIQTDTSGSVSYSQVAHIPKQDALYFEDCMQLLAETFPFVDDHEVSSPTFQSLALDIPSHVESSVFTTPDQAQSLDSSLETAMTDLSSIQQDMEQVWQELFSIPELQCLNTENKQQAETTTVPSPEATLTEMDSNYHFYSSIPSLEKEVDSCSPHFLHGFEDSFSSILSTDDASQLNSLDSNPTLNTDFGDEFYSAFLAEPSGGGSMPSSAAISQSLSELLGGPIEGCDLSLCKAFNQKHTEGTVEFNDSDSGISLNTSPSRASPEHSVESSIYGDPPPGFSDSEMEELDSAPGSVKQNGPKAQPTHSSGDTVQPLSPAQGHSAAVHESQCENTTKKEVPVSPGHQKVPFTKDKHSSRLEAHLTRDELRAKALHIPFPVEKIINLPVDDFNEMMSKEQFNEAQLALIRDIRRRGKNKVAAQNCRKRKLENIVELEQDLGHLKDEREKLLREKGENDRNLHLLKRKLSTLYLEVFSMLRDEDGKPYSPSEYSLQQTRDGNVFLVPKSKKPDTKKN
# Outline: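 PC12 cells on coverslips treated with 5 µM compound for 6 h. Fixed in 4% paraformaldehyde (20 min, 4 °C), permeabilised with 1% Triton X-100, blocked with 1% BSA. Anti-Nrf2 (1:300) overnight at 4 °C, then PE-labelled secondary (1:300) 1 h in the dark. DAPI counterstain, imaged by fluorescence microscopy.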
# [12] = molecular target: T1, Nuclear factor erythroid 2-related factor 2 (Rattus norvegicus); experiment: Induction of Nrf2 translocation in nucleus of rat PC12 cells assessed as upregulation of HO-1 protein expression after 24 hrs by Western blot method; assay type: cell-based
# Outline: (§3)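 PC12 cells treated 24 h at 2.5, 5 or 10 µM; reference compounds at 10 µM. Lysed in ice-cold RIPA, run on 10% SDS-PAGE and transferred to PVDF. Probed with anti-HO-1 (1:300) and GAPDH (1:1000) overnight at 4 °C, then HRP anti-rabbit IgG 1 h. Mean ± SD, n = 3, one-way ANOVA with Tukey test.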
# [13] = molecular target: T1, Nuclear factor erythroid 2-related factor 2 (Rattus norvegicus); experiment: Induction of Nrf2 translocation in nucleus of rat PC12 cells assessed as upregulation of HO-1 protein expression at 5 uM after 24 hrs by Western blot method
# [14] = molecular target: T1, Nuclear factor erythroid 2-related factor 2 (Rattus norvegicus); experiment: Induction of Nrf2 translocation in nucleus of rat PC12 cells assessed as upregulation of HO-1 protein expression at 10 uM after 24 hrs by Western blot method; assay type: cell-based; outline: as §3
SMILES,Activity [3],Activity (PC-12 [4]),further results
CC1=NN(c2ccccc2)C(=O)C1,,,Activity (Rattus norvegicus [1]): Active; Activity (Rattus norvegicus [2]): Active
O=C1/C(=C/c2ccc(O)c(O)c2)CN(C2CC2)C/C1=C\c1ccc(O)c(O)c1,Active,Active,
O=C1C(=Cc2ccc(O)c(O)c2)CC/C1=C\c1ccc(O)c(O)c1,Active,Active,Activity (PC-12 [5]): Active; Activity (PC-12 [6]): Non-Toxic; Activity (PC-12 [7]): Toxic; Activity (PC-12 [8]): Dose-dependent effect; Activity (PC-12 [9]): Dose-dependent effect; Activity (PC-12 [10]): Active; Activity [11]: Active; Activity [12]: Dose-dependent effect; Activity (Rattus norvegicus [1]): Active; Activity (Rattus norvegicus [2]): Active; Activity [13]: inactive
O=C1/C(=C/c2ccc(O)c(O)c2)COC/C1=C\c1ccc(O)c(O)c1,Active,Active,Activity (PC-12 [5]): Active; Activity (PC-12 [6]): Non-Toxic; Activity (PC-12 [7]): Toxic
O=C1/C(=C/c2ccc(O)c(O)c2)CSC/C1=C\c1ccc(O)c(O)c1,Active,Active,
O=C1/C(=C/c2ccc(O)c(O)c2)CN(CCc2ccccc2)C/C1=C\c1ccc(O)c(O)c1,Active,Active,
O=C1C(=Cc2ccc(O)c(O)c2)CCC/C1=C\c1ccc(O)c(O)c1,Active,Active,
O=C1/C(=C/c2ccc(O)c(O)c2)CNC/C1=C\c1ccc(O)c(O)c1,Active,Active,Activity (PC-12 [5]): Active; Activity (PC-12 [6]): Non-Toxic; Activity (PC-12 [7]): Toxic
CCOC(=O)N1C/C(=C\c2ccc(O)c(O)c2)C(=O)/C(=C/c2ccc(O)c(O)c2)C1,Active,Active,
CC(C)(C)c1cc(O)ccc1O,,,Activity [11]: Active; Activity [14]: Active
O=C1/C(=C/c2ccc(O)c(O)c2)CN(Cc2ccccc2)C/C1=C\c1ccc(O)c(O)c1,Active,Active,
O=C1/C(=C/c2ccc(O)c(O)c2)CN(C(=O)OCc2ccccc2)C/C1=C\c1ccc(O)c(O)c1,Active,Active,
CN1C/C(=C\c2ccc(O)c(O)c2)C(=O)/C(=C/c2ccc(O)c(O)c2)C1,Active,Active,
C[C@H](Cc1ccc(O)c(O)c1)[C@@H](C)Cc1ccc(O)c(O)c1,Active,Active,Activity [11]: Active; Activity [14]: Active
CCCN1C/C(=C\c2ccc(O)c(O)c2)C(=O)/C(=C/c2ccc(O)c(O)c2)C1,Active,Active,
